Bioassay records: PubChem BioAssay, Broad Institute
Only a selection was taken, and hits are over-represented in it overall.
A1 apoptosis 2 = compounds inhibiting A1, read as caspase activation; 24,000 tested, under 10 active; MEF A1-2A-BIM cells, caspase-Glo luminescence, 3 h; percent of clofoctol response, DMSO zero; caspase activation, % (test concentration not listed); in the data active = caspase activation above about 5.9%
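Material: A1-2A-BIM-expressing MEF cells. Buffer or medium: RPMI-1640 plus 10% FBS. Incubation: cells settled overnight, compound exposure 3 h at 37 °C, 5% CO2. Signal: Caspase-Glo 3/7 luminescence, 1 h at room temperature.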
T cruzi HTS = inhibitors of intracellular Trypanosoma cruzi; activity score (inhibition), % at 5.01 µM; intracellular Trypanosoma cruzi in host cells, plate reader; AID 651903; 22,000 compounds, 4.9% hits; in the data active = activity score above about 55%;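 note: parasites and compound incubated about four days before reading; 0% = median of neutral control wells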
INS-1E rescue = rescue of cytokine-induced death in INS-1E beta cells; INS-1E cytokine-induced death, ATP luminescence, 48 h; normalised: neutral wells 0, positive control 100; protection from cytokine-induced ATP loss, % at 10 µM; 20,000 compounds, 0.1% hits;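 active = mean replicate protection from cytokine-induced ATP loss at least 50% and at least 75% of replicates each reaching 50%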
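Assay system: INS-1E rat insulinoma cells. Amount: 8000 cells per well. Medium: phenol-red-free RPMI with 5% fetal bovine serum. Reagent: IL-1β, TNF-α and IFN-γ cytokine mix. Doses: one compound concentration, pin transfer. Schedule: 48 h co-treatment, 10 min post-lysis read. Detection: CellTiter-Glo luminescence measuring cellular ATP.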
An asterisk follows results filed as active; . = not tested or not shown.

SMILES | A1 apoptosis 2 | T cruzi HTS | INS-1E rescue
C[C@@H]1CN([C@H](C)CO)C(=O)c2cccc(NC(=O)Nc3ccc4c(c3)OCO4)c2O[C@H]1CN(C)Cc1ccc(C(=O)Nc2ccccc2N)cc1 | . | 77.0* | 9.9
O=C(CCCCCCC(=O)Nc1ccccc1O)N/N=C/c1ccoc1 | . | -3.3 | 4.2
C[C@H](CO)N1C[C@H](C)[C@H](CN(C)S(=O)(=O)c2ccc(Cl)cc2)Oc2ccc(NS(=O)(=O)c3ccc(F)cc3)cc2CC1=O | . | 21.5 | -5.8
COc1ccc(S(=O)(=O)Nc2ccc3c(c2)CC(=O)N([C@H](C)CO)C[C@@H](C)[C@@H](CN(C)S(=O)(=O)c2ccc(Cl)cc2)O3)cc1 | 0.7 | 60.0* | 13.6
C[C@@H]1CN([C@@H](C)CO)C(=O)c2cc(NS(=O)(=O)c3ccc(Cl)cc3)ccc2O[C@@H]1CN(C)Cc1ccc(C(F)(F)F)cc1 | -1.2 | 83.6* | -31.0
Cc1ccsc1/C=N/NC(=O)CCCCCCC(=O)NO | -0.3 | . | .
COc1ccc(NC(=O)Nc2ccc3c(c2)CC(=O)N([C@H](C)CO)C[C@H](C)[C@H](CN(C)Cc2ccc(-c4ccccc4)cc2)O3)cc1 | -0.3 | 15.1 | -35.9
C[C@@H]1CCCCO[C@@H](CN(C)Cc2ccc(C(=O)Nc3ccccc3N)cc2)[C@@H](C)CN([C@H](C)CO)C(=O)c2cc(NS(=O)(=O)c3ccc(Cl)cc3)ccc2O1 | -1.4 | 77.6* | -5.2
C[C@@H]1CCCCO[C@@H](CN(C)S(=O)(=O)c2ccc(Cl)cc2)[C@H](C)CN([C@@H](C)CO)C(=O)c2cc(NS(=O)(=O)c3ccccc3)ccc2O1 | 0.1 | . | .
O=C(CCCCCCC(=O)Nc1ccccc1O)N/N=C/c1ccc(O)c(O)c1O | . | 51.4 | 22.8
CCOc1cccc(/C=N/NC(=O)c2cccc(C(=O)NO)c2)c1OCC | -3.6 | -13.0 | 3.0
C[C@@H]1CN([C@H](C)CO)C(=O)c2cccc(NC(=O)c3ccncc3)c2O[C@H]1CN(C)Cc1ccc(C(=O)Nc2ccccc2N)cc1 | 0.3 | 8.7 | -0.2
Cc1ccc(S(=O)(=O)N(C)C[C@H]2Oc3c(NC(=O)CCCCCC(=O)Nc4ccccc4N)cccc3C(=O)N([C@@H](C)CO)C[C@@H]2C)cc1 | 0.7 | . | .
C=C(C)[C@@H]1CC=C(/C=N/NC(=O)c2ccccc2O)CC1 | -7.5 | -21.6 | -22.4
C[C@@H]1CN([C@@H](C)CO)C(=O)c2cccc(NC(=O)CCCCCC(=O)Nc3ccccc3N)c2O[C@H]1CN(C)Cc1ccc(Cl)c(Cl)c1 | . | 79.6* | 6.9
C[C@H]1CN([C@@H](C)CO)C(=O)c2cccc(NC(=O)c3nc4ccccc4s3)c2O[C@@H]1CN(C)Cc1ccc(-c2ccccc2)cc1 | -1.3 | 72.9* | -18.1
C[C@@H]1CN([C@@H](C)CO)C(=O)c2cccc(NC(=O)C3CCCCC3)c2O[C@H]1CN(C)Cc1ccc(-c2ccccc2)cc1 | . | 71.4* | -38.7
C[C@H](CO)N1C[C@H](C)[C@H](CN(C)Cc2ccccc2)Oc2ccc(NC(=O)Cc3cn(C)c4ccccc34)cc2CC1=O | -0.6 | 7.2 | 1.3
Cc1noc(C)c1S(=O)(=O)Nc1cccc2c1O[C@@H](CN(C)Cc1ccc(C(=O)Nc3ccccc3N)cc1)[C@@H](C)CN([C@@H](C)CO)C2=O | -1.1 | 66.1* | -16.7
C[C@H]1CN([C@@H](C)CO)C(=O)Cc2cc(NC(=O)Nc3ccc(C(F)(F)F)cc3)ccc2O[C@H]1CN(C)CC1CC1 | -1.5 | 9.7 | 3.9
C[C@@H]1CN([C@@H](C)CO)C(=O)Cc2cc(NS(=O)(=O)c3ccc(Cl)cc3)ccc2O[C@@H]1CN(C)S(=O)(=O)c1ccccc1 | 0.6 | 46.9 | 9.7
COc1ccc(S(=O)(=O)N(C)C[C@H]2Oc3ccc(NS(=O)(=O)c4ccc(Cl)cc4)cc3CC(=O)N([C@@H](C)CO)C[C@H]2C)cc1 | 0.9 | 62.3* | -6.1
O=C(CCCCCCC(=O)Nc1ccccc1O)N/N=C/c1ccco1 | -0.1 | -4.5 | 2.2
Cc1noc(C)c1S(=O)(=O)Nc1ccc2c(c1)CC(=O)N([C@H](C)CO)C[C@H](C)[C@@H](CN(C)Cc1ccc(C(=O)Nc3ccccc3N)cc1)O2 | -0.5 | . | .
O=C(CCCCC(=O)N/N=C/c1cc(Br)cs1)NO | -1.1 | 13.5 | 8.8
O=C(O)CCCCCCC(=O)N/N=C/c1cccnc1 | -0.5 | -11.8 | 11.2
